Experimental data reported in ChEMBL document CHEMBL3877250, “Design, synthesis, and biological evaluation of (2E)-(2-oxo-1, 2-dihydro-3H-indol-3-ylidene)acetate derivatives as anti-proliferative agents through ROS-induced cell apoptosis” (Eur J Med Chem, 2016).

Columns and labels:
[1] = Cytotoxicity against human Saos2 cells assessed as growth inhibition at 20 uM after 72 hrs by CCK-8 assay; assay type: functional; conditions: SAOS-2, 72 h, read-out: GI
In short: (§1)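 Cells kept in RPMI 1640 with 10% heat-inactivated fetal calf serum and 1% streptomycin/penicillin at 37 °C, 5% CO2. After compound exposure, CCK-8 was added and cells were incubated 4 h at 37 °C, then absorbance was read at 450 nm. Viability is relative to untreated cells (100%). IC50 comes from nonlinear regression, mean of three separate determinations. Single-concentration screen at 20 µM.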

[2] = Cytotoxicity against human MDA-MB-231 cells assessed as growth inhibition at 20 uM after 72 hrs by CCK-8 assay; assay type: functional; conditions: MDA-MB-231, 72 h, read-out: GI; in short: as §1
[3] = Antitumor activity against human HepG2 cells assessed as growth inhibition at 20 uM after 72 hrs by CCK-8 assay; assay type: functional; conditions: HepG2, 72 h, read-out: GI; in short: as §1
[4] = Cytotoxicity against human HL60 cells assessed as growth inhibition at 20 uM after 72 hrs by CCK-8 assay; assay type: functional; conditions: HL-60, 72 h, read-out: GI; in short: as §1
[5] = Cytotoxicity against human L02 cells after 72 hrs by CCK-8 assay; assay type: toxicity, cell-based; in short: as §1
[6] = Cytotoxicity against human HL60 cells after 72 hrs by CCK-8 assay; assay type: functional, cell-based; conditions: HL-60, 72 h; in short: as §1
[7] = Cytotoxicity against human SW480 cells assessed as growth inhibition at 20 uM after 72 hrs by CCK-8 assay; assay type: functional; conditions: SW480, 72 h, read-out: GI; in short: as §1
[8] = Cytotoxicity against human L02 cells assessed as growth inhibition at 20 uM after 72 hrs by CCK-8 assay; assay type: toxicity, cell-based; conditions: read-out: GI; in short: as §1
[9] = Cytotoxicity against human OVCAR3 cells assessed as growth inhibition at 20 uM after 72 hrs by CCK-8 assay; assay type: functional; conditions: OVCAR-3, 72 h, read-out: GI; in short: as §1
[10] = Cytotoxicity against human SK-BR-3 cells assessed as growth inhibition at 20 uM after 72 hrs by CCK-8 assay; assay type: functional; conditions: SK-BR-3, 72 h, read-out: GI; in short: as §1
[11] = Cytotoxicity against human HCT116 cells assessed as growth inhibition at 20 uM after 72 hrs by CCK-8 assay; assay type: functional; conditions: HCT-116, 72 h, read-out: GI; in short: as §1
[12] = Cytotoxicity against human L02 cells; assay type: toxicity, cell-based
[13] = Cytotoxicity against human OVCAR3 cells after 72 hrs by CCK-8 assay; assay type: functional, cell-based; conditions: OVCAR-3, 72 h; in short: as §1
[14] = Cytotoxicity against human Saos2 cells after 72 hrs by CCK-8 assay; assay type: functional, cell-based; conditions: SAOS-2, 72 h; in short: as §1
[15] = Cytotoxicity against human MDA-MB-231 cells after 72 hrs by CCK-8 assay; assay type: functional, cell-based; conditions: MDA-MB-231, 72 h; in short: as §1
[16] = Cytotoxicity against human HCT116 cells after 72 hrs by CCK-8 assay; assay type: functional, cell-based; conditions: HCT-116, 72 h; in short: as §1
[17] = Cytotoxicity against human HepG2 cells after 72 hrs by CCK-8 assay; assay type: functional, cell-based; conditions: HepG2, 72 h; in short: as §1
[18] = Cytotoxicity against human SK-BR-3 cells after 72 hrs by CCK-8 assay; assay type: functional, cell-based; conditions: SK-BR-3, 72 h; in short: as §1
[19] = Cytotoxicity against human SW480 cells after 72 hrs by CCK-8 assay; assay type: functional, cell-based; conditions: SW480, 72 h; in short: as §1

| Compound | inhibition of growth at 20 µM [1] [%] | inhibition of growth at 20 µM [2] [%] | inhibition of growth at 20 µM [3] [%] | inhibition of growth at 20 µM [4] [%] | IC50 at 72 h [5] [µM] | IC50 [6] [µM] | inhibition of growth at 20 µM [7] [%] | inhibition at 72 h, 20 µM [8] [%] | inhibition of growth at 20 µM [9] [%] | inhibition of growth at 20 µM [10] [%] | inhibition of growth at 20 µM [11] [%] | IC50 [12] [µM] | IC50 [13] [µM] | IC50 [14] [µM] | IC50 [15] [µM] | IC50 [16] [µM] | IC50 [17] [µM] | IC50 [18] [µM] | IC50 [19] [µM] |
| --- | --- | --- | --- | --- | --- | --- | --- | --- | --- | --- | --- | --- | --- | --- | --- | --- | --- | --- | --- |
| CCOC(=O)/C=C1/C(=O)Nc2ccccc21 | 81.4 | 86.9 | 90.2 | 77.7 | 4.23 | 4.83 | 78.3 | 63.9 | 57.3 | 85.5 | 89.3 | – | – | – | – | – | – | – | – |
| COc1ccc2c(c1)NC(=O)/C2=C/C(=O)OC(C)(C)C | 83.2 | 87.1 | 88.3 | 91.6 | 4.34 | 9.15 | 78.8 | 63.6 | 57.9 | 87 | 89.5 | – | – | – | – | – | – | – | – |
| CC(C)(C)OC(=O)/C=C1/C(=O)N(Cc2ccccc2)c2ccccc21 | 82.1 | 87.1 | 88 | 91.7 | 5.03 | 13.8 | 78.4 | 62 | 58.9 | 88 | 87.9 | – | – | – | – | – | – | – | – |
| COc1ccc2c(c1)/C(=C\C(=O)OC(C)(C)C)C(=O)N2 | 82 | 87.6 | 90.1 | 94.2 | 3.82 | 6.19 | 78.7 | 63.7 | 59 | 87.7 | 89.6 | – | – | – | – | – | – | – | – |
| O=C(O)/C=C1/C(=O)Nc2ccccc21 | 8.9 | 1 | 3 | 0.9 | > 100 | > 100 | 6.4 | 3.3 | 13.4 | 17.9 | -0.7 | – | – | – | – | – | – | – | – |
| CN1C(=O)/C(=C/C(=O)OC(C)(C)C)c2ccccc21 | 81.9 | 86.6 | 88.4 | 94.7 | 4.32 | 2.76 | 77.8 | 61.4 | 57.1 | 87.6 | 87.5 | 12.2 | – | – | – | – | – | – | – |
| CC(C)(C)OC(=O)CC1C(=O)Nc2ccccc21 (stereo unspecified) | 1.5 | 3.7 | 1.2 | 0.5 | > 100 | > 100 | 8.8 | 0.1 | 6.4 | 22.6 | 1.7 | – | – | – | – | – | – | – | – |
| CC(C)(C)OC(=O)/C=C1/C(=O)Nc2ccc(OC(F)(F)F)cc21 | 80.1 | 86.9 | 88.4 | 95.9 | 4.04 | 4.48 | 77.8 | 61.3 | 59 | 88.1 | 87.7 | – | – | – | – | – | – | – | – |
| Cc1ccc2c(c1)/C(=C\C(=O)OC(C)(C)C)C(=O)N2 | 83.7 | 87.8 | 90.3 | 94.6 | 2.68 | 5 | 79 | 63.9 | 59.5 | 88 | 89.4 | – | – | – | – | – | – | – | – |
| Cc1c(Cl)ccc2c1NC(=O)/C2=C/C(=O)OC(C)(C)C | 82.6 | 87.3 | 69.7 | 82.9 | 6.26 | 3.64 | 77.2 | 64.3 | 57.4 | 87.9 | 89.9 | – | – | – | – | – | – | – | – |
| CC(C)(C)OC(=O)/C=C1/C(=O)Nc2ccc([N+](=O)[O-])cc21 | 82.8 | 86.9 | 88.2 | 86.6 | 3.82 | 9.86 | 77.9 | 62 | 55.6 | 87.9 | 88.1 | – | – | – | – | – | – | – | – |
| CC(C)(C)OC(=O)/C=C1/C(=O)Nc2ccc(Cl)cc21 | 82.3 | 87.6 | 87.1 | 94.9 | 4.72 | 3.16 | 78.5 | 63.3 | 59.4 | 87.6 | 89.7 | 6.18 | 19 | 6.51 | 3.11 | 5.5 | 8.99 | 6.48 | 5.49 |
